{"source": "ChEMBL document CHEMBL1142316", "about": "“Synthesis and biological evaluation of bengacarboline derivatives” (Bioorg Med Chem Lett, 2008)", "key": {"SK-OV-3": {"test_system": "SK-OV-3", "assay": "Cytotoxicity against human SKOV3 cells after 72 hrs", "assay_type": "functional, cell-based", "settings": "SK-OV-3, 72 h", "outline": "(§1)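 Cells (ATCC) were exposed in log-phase growth for 72 h to compound across 10 µM to 10 nM in RPMI with 10% FCS, 4 mM glutamine, penicillin/streptomycin and fungizone, at 37 °C under 5% CO2. Viability was read as ATP from viable cells by luminescence kit. IC50 is the dose cutting ATP release by 50%.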"}, "[1]": {"assay": "Inhibition of topoisomerase by kinetoplast DNA decatenation assay at 100 uM"}, "[2]": {"biological_target": "DNA topoisomerase 2-alpha (Homo sapiens, UniProt P11388)", "sequence (P11388 whole entry)": "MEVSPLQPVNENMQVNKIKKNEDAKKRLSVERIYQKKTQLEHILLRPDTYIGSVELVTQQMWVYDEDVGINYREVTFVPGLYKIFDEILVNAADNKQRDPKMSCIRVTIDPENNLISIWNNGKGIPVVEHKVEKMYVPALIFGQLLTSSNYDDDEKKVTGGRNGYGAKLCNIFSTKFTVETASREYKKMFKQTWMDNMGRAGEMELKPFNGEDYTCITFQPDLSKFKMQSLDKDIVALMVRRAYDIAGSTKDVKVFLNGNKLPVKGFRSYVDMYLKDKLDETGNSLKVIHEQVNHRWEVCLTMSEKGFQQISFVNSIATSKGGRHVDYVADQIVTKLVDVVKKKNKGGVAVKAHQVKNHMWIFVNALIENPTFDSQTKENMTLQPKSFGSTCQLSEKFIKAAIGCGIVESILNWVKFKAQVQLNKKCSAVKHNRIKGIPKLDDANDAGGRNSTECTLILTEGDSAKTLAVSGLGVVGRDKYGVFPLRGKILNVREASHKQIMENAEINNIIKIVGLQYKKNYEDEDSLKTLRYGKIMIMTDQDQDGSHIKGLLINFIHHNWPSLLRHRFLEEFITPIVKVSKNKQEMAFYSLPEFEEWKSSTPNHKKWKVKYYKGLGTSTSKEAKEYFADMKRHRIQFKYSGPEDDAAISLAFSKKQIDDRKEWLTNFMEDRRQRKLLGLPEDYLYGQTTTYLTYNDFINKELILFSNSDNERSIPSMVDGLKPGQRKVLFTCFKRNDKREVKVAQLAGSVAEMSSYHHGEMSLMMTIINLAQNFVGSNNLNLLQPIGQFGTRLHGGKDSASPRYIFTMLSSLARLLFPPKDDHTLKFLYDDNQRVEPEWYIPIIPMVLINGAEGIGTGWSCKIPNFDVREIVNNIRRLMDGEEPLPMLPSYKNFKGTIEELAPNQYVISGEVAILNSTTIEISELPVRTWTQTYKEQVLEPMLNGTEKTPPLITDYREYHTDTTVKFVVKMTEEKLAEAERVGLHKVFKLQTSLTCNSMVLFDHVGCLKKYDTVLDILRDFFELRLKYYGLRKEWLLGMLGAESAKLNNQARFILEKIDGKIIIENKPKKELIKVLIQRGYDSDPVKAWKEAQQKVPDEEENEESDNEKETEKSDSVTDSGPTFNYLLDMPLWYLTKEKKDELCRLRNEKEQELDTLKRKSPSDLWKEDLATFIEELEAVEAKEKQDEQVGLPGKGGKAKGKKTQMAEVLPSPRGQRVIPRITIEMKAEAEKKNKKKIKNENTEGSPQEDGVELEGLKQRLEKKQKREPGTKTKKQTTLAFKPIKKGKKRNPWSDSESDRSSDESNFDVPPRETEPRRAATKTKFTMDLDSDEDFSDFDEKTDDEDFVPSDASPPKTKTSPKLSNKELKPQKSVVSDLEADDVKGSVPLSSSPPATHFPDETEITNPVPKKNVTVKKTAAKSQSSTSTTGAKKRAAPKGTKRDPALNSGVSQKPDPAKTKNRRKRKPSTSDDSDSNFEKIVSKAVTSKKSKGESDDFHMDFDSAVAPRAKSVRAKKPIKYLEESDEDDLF", "assay": "Inhibition of topoisomerase 2 mediated DNA relaxation"}, "A549 [3]": {"test_system": "A549", "assay": "Cytotoxicity against human A549 cells after 72 hrs", "assay_type": "functional, cell-based", "settings": "A549, 72 h", "outline": "as §1"}, "A549 [4]": {"test_system": "A549", "assay": "Cell cycle arrest in human A549 cells by accumulation at S phase after 48 hrs by flow cytometry", "assay_type": "functional, cell-based", "outline": "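A549 cells were seeded at 1.3 × 10^4 cells/cm², then drug-treated. They were stained with propidium iodide and read by flow cytometry on the […] channel. G1, S and G2/M fractions were obtained by deconvolution.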"}, "[5]": {"assay": "Cytotoxicity against human Namalwa cells after 72 hrs", "assay_type": "functional, cell-based", "settings": "NAMALVA", "outline": "as §1"}, "LoVo": {"test_system": "LoVo", "assay": "Cytotoxicity against human LoVo cells after 72 hrs", "assay_type": "functional, cell-based", "outline": "as §1"}, "MCF7": {"test_system": "MCF7", "assay": "Cytotoxicity against human MCF7 cells after 72 hrs", "assay_type": "functional, cell-based", "settings": "MCF7, 72 h", "outline": "as §1"}, "BXPC-3": {"test_system": "BXPC-3", "assay": "Cytotoxicity against human BxPC3 cells after 72 hrs", "assay_type": "functional, cell-based", "settings": "BXPC-3, 72 h", "outline": "as §1"}, "V79": {"test_system": "V79", "assay": "Effect on DNA damage in Chinese hamster V79 cells at 10 uM after 1 hr by comet assay relative to control", "assay_type": "functional, cell-based", "settings": "Cricetulus griseus", "outline": "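Cells were treated for 1 h at 10 µM. Controls carried 1% DMSO, matching the drug samples. Strand breaks were scored by comet assay, with representative photomicrographs (10×) of each full slide.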"}, "P388 [6]": {"test_system": "P388", "assay": "Antitumor activity in mouse P388 cells xenografted mouse at 10 mg/kg, ip for 4 days", "assay_type": "functional, organism-based", "design": "dose 10 mg/kg", "outline": "(§2)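 Compounds were given ip at 10 or 20 mg/kg per injection, once daily for 4 days. Antitumor activity and toxicity were both recorded.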"}, "[7]": {"assay": "Displacement of ethidium bromide from DNA"}, "Mus musculus": {"test_system": "Mus musculus", "assay": "Toxicity in P388 cells xenografted mouse at 10 to 20 mg/kg, ip for 4 days", "assay_type": "organism-based", "design": "dose 10-20 mg/kg, route intraperitoneal", "settings": "in vivo, 96 h", "outline": "as §2"}, "[8]": {"assay": "Displacement of Hoechst 33258 from DNA"}, "P388 [9]": {"test_system": "P388", "assay": "Antitumor activity in mouse P388 leukemia model at 20 mg/kg, ip for 4 days", "assay_type": "functional, organism-based", "design": "dose 20 mg/kg", "outline": "as §2"}, "[10]": {"assay": "Inhibition of topoisomerase by kinetoplast DNA decatenation assay"}, "DNA topoisomerase 1": {"biological_target": "T1, DNA topoisomerase 1 (Homo sapiens, UniProt P11387)", "T1 sequence (P11387 whole entry)": "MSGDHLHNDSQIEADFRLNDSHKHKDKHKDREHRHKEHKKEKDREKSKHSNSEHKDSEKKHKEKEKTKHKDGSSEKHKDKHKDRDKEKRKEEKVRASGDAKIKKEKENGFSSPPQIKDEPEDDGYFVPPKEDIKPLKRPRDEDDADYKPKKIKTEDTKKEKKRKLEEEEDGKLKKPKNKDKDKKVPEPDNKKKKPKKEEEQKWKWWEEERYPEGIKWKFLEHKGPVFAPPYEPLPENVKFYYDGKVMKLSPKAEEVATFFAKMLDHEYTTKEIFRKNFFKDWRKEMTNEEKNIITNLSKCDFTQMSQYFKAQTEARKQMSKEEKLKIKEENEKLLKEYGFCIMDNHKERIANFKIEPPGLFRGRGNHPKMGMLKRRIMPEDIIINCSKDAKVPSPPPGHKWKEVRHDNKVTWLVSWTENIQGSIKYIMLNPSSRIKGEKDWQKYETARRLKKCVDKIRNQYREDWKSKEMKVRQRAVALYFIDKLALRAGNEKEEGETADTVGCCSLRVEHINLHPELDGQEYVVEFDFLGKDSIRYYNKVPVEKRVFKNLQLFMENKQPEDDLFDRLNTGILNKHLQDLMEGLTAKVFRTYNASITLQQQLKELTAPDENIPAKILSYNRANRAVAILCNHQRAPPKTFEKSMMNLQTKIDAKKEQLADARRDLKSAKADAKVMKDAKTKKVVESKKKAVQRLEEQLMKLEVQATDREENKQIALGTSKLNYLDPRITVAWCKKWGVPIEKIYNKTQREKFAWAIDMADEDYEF", "assay": "Inhibition of topoisomerase 1-mediated DNA relaxation", "outline": "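Supercoiled plasmid DNA (200 ng) was incubated 20 min at 37 °C with the minimum purified topoisomerase I needed for full relaxation, with or without drug at 1, 3.2, 10 or 100 µM. The reaction was stopped with SDS–proteinase K, and products were resolved by agarose gel electrophoresis.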"}, "HL-60": {"test_system": "HL-60", "assay": "Cytotoxicity against human HL60 cells", "assay_type": "functional, cell-based"}, "CCRF-CEM": {"test_system": "CCRF-CEM", "assay": "Cytotoxicity against human CEM cells", "assay_type": "functional, cell-based", "outline": "as §1"}, "CEM/C2": {"test_system": "CEM/C2", "assay": "Cytotoxicity against human topoisomerase 1 mutant CEM/C2 cells", "assay_type": "functional, cell-based", "outline": "as §1"}, "[11]": {"assay": "Cytotoxicity against human HL60/MX2 cells", "assay_type": "functional, cell-based"}}, "note": "Calls of active or inactive are those of the source. No cut-off for these calls is given here."}
{"smiles": "NCCc1c(C2(c3c[nH]c4ccccc34)NCCc3c2[nH]c2ccccc32)[nH]c2ccccc12", "note": "(stereo not given) [BENGACARBOLINE]", "values": [{"measurement": "IC50", "setting": "SK-OV-3", "value": "> 10", "unit": "µM"}, {"measurement": "Activity", "setting": "[1]", "value": "inactive"}, {"measurement": "IC50", "setting": "[2]", "value": "> 100", "unit": "µM"}, {"measurement": "IC50", "setting": "A549 [3]", "value": 7.1, "unit": "µM"}, {"measurement": "Activity", "setting": "A549 [4]", "value": "Active"}, {"measurement": "IC50", "setting": "[5]", "value": "> 10", "unit": "µM"}, {"measurement": "IC50", "setting": "LoVo", "value": 9.9, "unit": "µM"}, {"measurement": "IC50", "setting": "MCF7", "value": 8.6, "unit": "µM"}, {"measurement": "IC50", "setting": "BXPC-3", "value": 10, "unit": "µM"}]}
{"smiles": "NCCc1c(C(c2[nH]c3cc(Br)ccc3c2CCNC(=O)C(F)(F)F)c2cn(S(=O)(=O)c3ccccc3)c3ccccc23)[nH]c2cc(Br)ccc12", "note": "(stereo not given)", "values": [{"measurement": "Activity", "setting": "V79", "value": "Active"}, {"measurement": "IC50", "setting": "SK-OV-3", "value": 6.5, "unit": "µM"}, {"measurement": "Activity", "setting": "P388 [6]", "value": "Non-toxic"}, {"measurement": "Activity", "setting": "[7]", "value": "inactive"}, {"measurement": "Activity", "setting": "Mus musculus", "value": "Non-toxic"}, {"measurement": "IC50", "setting": "[2]", "value": 19, "unit": "µM"}, {"measurement": "Activity", "setting": "[8]", "value": "inactive"}, {"measurement": "IC50", "setting": "A549 [3]", "value": 5, "unit": "µM"}, {"measurement": "Activity", "setting": "A549 [4]", "value": "Dose-dependent effect"}, {"measurement": "Activity", "setting": "P388 [9]", "value": "Non-toxic"}, {"measurement": "IC50", "setting": "[10]", "value": 20, "unit": "µM"}, {"measurement": "IC50", "setting": "[5]", "value": 3.5, "unit": "µM"}, {"measurement": "IC50", "setting": "LoVo", "value": 4.5, "unit": "µM"}, {"measurement": "IC50", "setting": "MCF7", "value": 4.9, "unit": "µM"}, {"measurement": "IC50", "setting": "DNA topoisomerase 1", "value": 9, "unit": "µM"}, {"measurement": "IC50", "setting": "BXPC-3", "value": 3.6, "unit": "µM"}]}
{"smiles": "NCCc1c(C(c2[nH]c3cc(Br)ccc3c2CCNC(=O)C(F)(F)F)c2c[nH]c3ccccc23)[nH]c2cc(Br)ccc12", "note": "(stereo not given)", "values": [{"measurement": "Activity", "setting": "V79", "value": "Active"}, {"measurement": "IC50", "setting": "SK-OV-3", "value": 6.5, "unit": "µM"}, {"measurement": "Activity", "setting": "P388 [6]", "value": "Non-toxic"}, {"measurement": "IC50", "setting": "HL-60", "value": 8.8, "unit": "µM"}, {"measurement": "Activity", "setting": "[7]", "value": "inactive"}, {"measurement": "IC50", "setting": "CCRF-CEM", "value": 5.5, "unit": "µM"}, {"measurement": "Activity", "setting": "Mus musculus", "value": "Non-toxic"}, {"measurement": "IC50", "setting": "[2]", "value": 13, "unit": "µM"}, {"measurement": "IC50", "setting": "CEM/C2", "value": 5.6, "unit": "µM"}, {"measurement": "Activity", "setting": "[8]", "value": "inactive"}, {"measurement": "IC50", "setting": "A549 [3]", "value": 4.6, "unit": "µM"}, {"measurement": "Activity", "setting": "A549 [4]", "value": "Dose-dependent effect"}, {"measurement": "Activity", "setting": "P388 [9]", "value": "Non-toxic"}, {"measurement": "IC50", "setting": "[10]", "value": 20, "unit": "µM"}, {"measurement": "IC50", "setting": "[5]", "value": 5.4, "unit": "µM"}, {"measurement": "IC50", "setting": "LoVo", "value": 5, "unit": "µM"}, {"measurement": "IC50", "setting": "[11]", "value": 10, "unit": "µM"}, {"measurement": "IC50", "setting": "MCF7", "value": 4.2, "unit": "µM"}, {"measurement": "IC50", "setting": "DNA topoisomerase 1", "value": 8, "unit": "µM"}, {"measurement": "IC50", "setting": "BXPC-3", "value": 5.1, "unit": "µM"}]}
